What was measured:
[1] = target: GABA-A receptor; anion channel (Rattus norvegicus) (UniProt O09028+P15431+P18506+P18508+P19969+P20236+P23574+P23576+P28471+P28473+P30191+P62813+P63079+P63138+Q91ZM7+Q9ES14); assay: Ratio of binding affinity to the GABA-A receptor in the presence and absence of GABA; format: protein-complex assay
Procedure, shortened: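 [3H]-Ro 15-1788 displacement in washed rat cortical membranes (Krebs/HEPES pH 7.4, nipecotic acid 10^-4 M, 30 °C, 60 min) run with and without GABA at 0.3 mM. Nonspecific binding was defined by 3 μM clonazepam, and read-out was filtration with scintillation counting. The value is the ratio of the affinities obtained with GABA and without it.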

[2] = target: GABA-A receptor; anion channel; assay: Inhibition of [3H]-Ro- 15-1788 binding to GABA-A benzodiazepine receptor of rat cortical membranes; format: cell membranes, Membrane
Procedure, shortened: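 Rat (Sprague–Dawley, 250-300 g) cortical membranes, water-washed and frozen at -20 °C ≥18 h, then washed repeatedly in Krebs/HEPES pH 7.4. Incubated with 0.2-0.5 mg protein, [3H]-Ro 15-1788 (5 nM stock added), 10^-4 M nipecotic acid, 30 °C for 60 min. Nonspecific binding with 3 μM clonazepam. Filtration, scintillation counting.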

In the case of Cc1noc(-c2ncn3c2CN=C(c2ccccc2)c2ccccc2-3)n1, the GABA shift [1] is reported as 1.94 and the IC50 [2] is reported as 24 nM.
